The record followed here is PubChem BioAssay.

Activity calls are given as the source filed them.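 How the source made its calls, unless noted: active means Her2 level under about 52% in both replicate screens, with viability over 70% of control (limit read from the data); inconclusive means Her2 under the limit in one screen only, or viability under 70%; inactive means Her2 level above the set limit.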

A short description of experiment [1]: reducers of endogenous Her2 protein level, primary screen, SKBR3 breast tumor cells, AlphaScreen, ATP viability (AID 461).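 On Her2 level: lower value means less Her2 protein in the cells.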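 On viability: percent of carrier control wells set as 100% viability.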 The note with it: 18-24 h, measured here: SKBR3 viability, ATP luminescence, at 10 µM.
Experiment [2] concerns the target Receptor tyrosine-protein kinase erbB-2 (Homo sapiens) (UniProt P04626). The description is as above. The following applies: 18-24 h, at 10 µM, stronger effect = lower value.
The nature of experiment [3]: SK-BR-3 cell growth inhibitors, pilot screen, 24 h, human (AID 572;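 active means viability at or below 10% of carrier control in both of two separate runs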;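 further: compound exposure lasted between 18 and 24 h rather than exactly 24 h; 100% = carrier-treated control wells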). The following applies: SK-BR-3 viability, CellTiter-Glo luminescence, at 10 µM, stronger effect = lower value. On the technique in general: Cellular ATP, detected with luciferase, serves as a proxy for viable cell number.
Experiment [4] in a line: HUVEC growth inhibition – cell-based, human, primary screen (AID 575;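 active means viability at or below 30% in both replicate assays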;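 further: 100% = median of untreated cell wells with 0.1% DMSO on each plate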). The following applies: HUVEC proliferation, CellTiter-Glo luminescence, 72 h; at 10 µM; stronger effect = lower value. The method, boiled down: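 Timing: 72 h treatment at 37 °C; material: HUVEC primary cells; technique: CellTiter-Glo luminescence measuring cellular ATP; controls: vehicle and MePR control wells; measure: percent of median DMSO-control luminescence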

Experiment [5] in a line: growth inhibitors of H69AR lung tumor, primary screen, human, duplicate replicates (AID 580;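 active means viability at or under a set limit in both replicates, limit being median viability minus 3 SD, cut at about 48% in these data, passing the limit was not always enough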;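 further: 100% = mean luminescence of untreated wells and 0% = no signal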). The note with it: H69AR lung tumor cells viability, ATP luminescence, 72 h; at 10 µM; stronger effect = lower value.
The nature of experiment [6]: reversal of MRP1-mediated doxorubicin resistance, pilot screen, H69AR cells, doxorubicin co-treatment (AID 601;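 active means viability loss from added drug above about 55%, and viability with drug at most 40%, in both replicates, limit read from the data, passing the limit was not always enough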). The note with it: CellTiter-Glo, 72 h, at 10 µM; for differential viability (reversal): stronger effect = higher value.
A short description of experiment [7]: 384-well plate pilot, post-Golgi transport modulator project, inhibition of yeast transport mutant growth (AID 636; in the data active means inhibition above about 31%). The following applies: absorbance 615 nm, about 18 h, stronger effect = higher value.
A short description of experiment [8]: growth suppression of yeast trafficking mutant, preliminary HTS, modulators of trafficking downstream of Golgi apparatus project, 1536-format plate, OD 615 nm (AID 637; in the data active means inhibition above about 30%). The following applies: yeast transport mutant growth, absorbance 615 nm, 18 h; stronger effect = higher value.
Setting [9] is: H69AR cells + 2 uM doxorubicin, measured here: viability with 2 uM doxorubicin, stronger effect = lower value.
The mark [10] stands for this setting: H69AR cells, compound alone cytotoxicity.

Receptor tyrosine-protein kinase erbB-2 (Homo sapiens), sequence (P04626 whole entry, looked up): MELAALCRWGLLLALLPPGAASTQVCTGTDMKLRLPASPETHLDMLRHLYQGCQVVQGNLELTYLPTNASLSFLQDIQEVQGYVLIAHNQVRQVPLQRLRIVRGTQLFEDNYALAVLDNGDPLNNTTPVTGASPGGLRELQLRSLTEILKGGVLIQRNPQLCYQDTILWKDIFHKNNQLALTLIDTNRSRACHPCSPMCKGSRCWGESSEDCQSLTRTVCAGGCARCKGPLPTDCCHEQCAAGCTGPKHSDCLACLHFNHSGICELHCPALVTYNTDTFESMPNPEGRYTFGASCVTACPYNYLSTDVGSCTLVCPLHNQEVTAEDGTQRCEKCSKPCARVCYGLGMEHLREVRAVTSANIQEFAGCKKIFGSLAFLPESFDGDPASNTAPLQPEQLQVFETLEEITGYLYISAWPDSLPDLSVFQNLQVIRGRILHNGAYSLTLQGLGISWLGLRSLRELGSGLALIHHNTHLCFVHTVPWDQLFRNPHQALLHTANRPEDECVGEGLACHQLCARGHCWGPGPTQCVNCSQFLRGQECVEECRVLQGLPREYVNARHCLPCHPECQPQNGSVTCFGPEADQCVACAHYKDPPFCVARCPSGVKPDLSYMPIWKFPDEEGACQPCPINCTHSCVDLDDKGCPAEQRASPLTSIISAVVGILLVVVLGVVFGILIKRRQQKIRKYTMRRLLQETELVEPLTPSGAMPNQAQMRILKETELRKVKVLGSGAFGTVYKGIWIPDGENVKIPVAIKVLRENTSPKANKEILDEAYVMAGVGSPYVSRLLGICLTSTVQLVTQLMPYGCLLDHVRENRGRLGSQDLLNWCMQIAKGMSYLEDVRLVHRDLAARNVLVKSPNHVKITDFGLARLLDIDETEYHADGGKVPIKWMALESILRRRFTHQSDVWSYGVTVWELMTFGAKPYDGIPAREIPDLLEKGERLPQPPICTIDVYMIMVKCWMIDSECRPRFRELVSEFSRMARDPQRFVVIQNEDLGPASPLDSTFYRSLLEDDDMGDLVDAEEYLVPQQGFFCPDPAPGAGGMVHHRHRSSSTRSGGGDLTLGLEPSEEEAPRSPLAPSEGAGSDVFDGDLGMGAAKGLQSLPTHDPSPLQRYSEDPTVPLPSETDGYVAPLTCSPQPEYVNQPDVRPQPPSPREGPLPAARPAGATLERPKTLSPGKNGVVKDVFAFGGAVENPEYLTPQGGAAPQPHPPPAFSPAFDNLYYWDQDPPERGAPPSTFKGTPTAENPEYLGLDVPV

A word on the viability: it is a read-out of living cells in per cent, often relative to untreated cells. Usually inhibition stands for the change of the read-out against control, counted positive when it falls. `COc1cccc(C(=O)Nc2ccc(N(C)C)cc2)c1OC`: the viability was 97% in experiment [1]; 97% (inactive) in experiment [3]; 90% (inactive) in experiment [4]; 90.9% (inactive) in experiment [5]; 80.5% in experiment [6] (setting [9]); 90.9% in experiment [6] (setting [10]). In addition, in experiment [2], the Her2 level is 78.5% (inactive). The differential viability (reversal) in experiment [6] (H69AR cells + 2 uM doxorubicin) was 10.3% (inactive). Also, the inhibition in experiment [7] was -3.68% (inactive); in experiment [8], -1.27% (inactive).
Take `CCCCCn1c(N2CCN(Cc3ccccc3)CC2)nc2c1c(=O)[nH]c(=O)n2C`: the viability is 110% in experiment [1]; 110% (inactive) in experiment [3]; 93.3% (inactive) in experiment [4]; 76.9% (inactive) in experiment [5]; 53.2% in experiment [6] (setting [9]); 76.9% in experiment [6] (setting [10]). In addition, in experiment [2], the Her2 level was 78% (inactive). Besides, in experiment [6] (H69AR cells + 2 uM doxorubicin), the differential viability (reversal) was 23.7% (inactive). Besides, the figures for the inhibition in experiment [7] and in experiment [8] were -6.67% (inactive) and -2.46% (inactive), respectively.
Turning to `Cc1cc(C)nc(N2CCC(C(=O)NC3CCCCCC3)CC2)n1`, the viability in experiment [1] was 92.5%; in experiment [3] it was 92.5% (inactive); in experiment [4], 111% (inactive); in experiment [5] it was 96.1% (inactive); in experiment [6] (setting [9]), 94.5%; in experiment [6] (setting [10]), 96.1%. In addition, the Her2 level in experiment [2] is 99% (inactive). Further, the differential viability (reversal) in experiment [6] (H69AR cells + 2 uM doxorubicin) was 1.6% (inactive). Also, the inhibition was -4.8% (inactive) in experiment [7] and 1.13% (inactive) in experiment [8].
For `CSc1nc(C)cc(Oc2ccc(=O)n(C)n2)n1`, the viability in experiment [1] was 97%; in experiment [3], 97% (inactive); in experiment [4], 112% (inactive); in experiment [5] it was 90.5% (inactive); in experiment [6] (setting [9]) it was 78.7%; in experiment [6] (setting [10]), 90.5%. Also, in experiment [2], the Her2 level is 89.5% (inactive). Moreover, the differential viability (reversal) in experiment [6] (H69AR cells + 2 uM doxorubicin) was 11.8% (inactive). Also, the values for the inhibition in experiment [7] and in experiment [8] were -3.92% (inactive) and -3.28% (inactive), respectively.
Take `O=C(CN1CCOCC1)N1CCCc2c1c(=O)oc1ccc(OCc3ccccc3)cc21`: the viability is 82% in experiment [1]; 82% (inactive) in experiment [3]; 94.8% (inactive) in experiment [4]; 77.2% (inactive) in experiment [5]; 72.6% in experiment [6] (setting [9]); 77.2% in experiment [6] (setting [10]). In addition, the Her2 level in experiment [2] was 99.5% (inactive). Also, the differential viability (reversal) in experiment [6] (H69AR cells + 2 uM doxorubicin) is 4.61% (inactive). In addition, the inhibition in experiment [7] is -5.07% (inactive); in experiment [8], -4.1% (inactive).
On to `O=C(O)c1cc(/C=N\O)ccc1OCc1ccccc1`, for which the viability in experiment [1] was 114%; in experiment [3], 114% (inactive); in experiment [4], 95.9% (inactive); in experiment [5], 103% (inactive); in experiment [6] (setting [9]), 91.2%; in experiment [6] (setting [10]), 103%. The Her2 level in experiment [2] was 106% (inactive). Also, the differential viability (reversal) in experiment [6] (H69AR cells + 2 uM doxorubicin) was 11.7% (inactive). The inhibition was -5.33% (inactive) in experiment [7] and 1.29% (inactive) in experiment [8].
As to `CC(C)(C)n1ncc2c(=O)n(CC(=O)c3ccccc3)cnc21`, the viability is 95% in experiment [1]; 95% (inactive) in experiment [3]; 80.2% (inactive) in experiment [4]; 84.2% (inactive) in experiment [5]; 86.9% in experiment [6] (setting [9]); 84.2% in experiment [6] (setting [10]). Besides, the Her2 level in experiment [2] is 84% (inactive). In experiment [6] (H69AR cells + 2 uM doxorubicin), the differential viability (reversal) was -2.76% (inactive). The inhibition in experiment [7] is -0.39% (inactive); in experiment [8], -3.23% (inactive).
Take `CC(=O)N1CCN(Cc2ccc(Br)s2)CC1`: the viability was 93.5% in experiment [1]; 93.5% (inactive) in experiment [3]; 86.3% (inactive) in experiment [4]; 99.3% (inactive) in experiment [5]; 88.3% in experiment [6] (setting [9]); 99.3% in experiment [6] (setting [10]). In addition, the Her2 level in experiment [2] is 88% (inactive). Besides, the differential viability (reversal) in experiment [6] (H69AR cells + 2 uM doxorubicin) was 11.1% (inactive). Further, the inhibition is -3.51% (inactive) in experiment [7] and -1.31% (inactive) in experiment [8].
`COc1ccccc1NC(=O)c1nnn(CC(=O)Nc2ccccc2)c1N`: the viability in experiment [1] is 106%; in experiment [3] it was 106% (inactive); in experiment [4], 70.5% (inactive); in experiment [5] it was 90.7% (inactive); in experiment [6] (setting [9]) it was 97.6%; in experiment [6] (setting [10]), 90.7%. Moreover, the Her2 level in experiment [2] was 81% (inactive). Also, in experiment [6] (H69AR cells + 2 uM doxorubicin), the differential viability (reversal) is -6.95% (inactive). Also, the inhibition was -5.47% (inactive) in experiment [7] and -1.31% (inactive) in experiment [8].
For the molecule `CCOC(=O)c1ccc(NC(=O)NC(C)C2CCCO2)cc1` (stereo not given), the viability is 97.5% in experiment [1]; 97.5% (inactive) in experiment [3]; 108% (inactive) in experiment [4]; 95.6% (inactive) in experiment [5]; 90.4% in experiment [6] (setting [9]); 95.6% in experiment [6] (setting [10]). Further, the Her2 level in experiment [2] is 96.5% (inactive). Besides, the differential viability (reversal) in experiment [6] (H69AR cells + 2 uM doxorubicin) is 5.2% (inactive). In addition, the inhibition in experiment [7] is -1.32% (inactive); in experiment [8], -7.94% (inactive).
As to `CCC(NS(=O)(=O)c1ccc(C)cc1)C(=O)N1CCC2(O)CCCCC2C1` (stereo not given), the viability was 94% in experiment [1]; 94% (inactive) in experiment [3]; 90.7% (inactive) in experiment [4]; 94.5% (inactive) in experiment [5]; 88.6% in experiment [6] (setting [9]); 94.5% in experiment [6] (setting [10]). Also, the Her2 level in experiment [2] was 105% (inactive). Moreover, the differential viability (reversal) in experiment [6] (H69AR cells + 2 uM doxorubicin) was 5.91% (inactive). The inhibition in experiment [7] was -3.2% (inactive); in experiment [8], -1.8% (inactive).
With `Cc1cnc(C(=O)OCC(=O)Nc2ccc(Oc3ccccc3)cc2)cn1`, the viability in experiment [1] was 77%; in experiment [3], 77% (inactive); in experiment [4], 91.5% (inactive); in experiment [5], 91.9% (inactive); in experiment [6] (setting [9]), 82.3%; in experiment [6] (setting [10]) it was 91.9%. Also, the Her2 level in experiment [2] is 102% (inactive). For the same molecule, the differential viability (reversal) in experiment [6] (H69AR cells + 2 uM doxorubicin) is 9.6% (inactive). Further, the inhibition in experiment [7] was 5.51% (inactive); in experiment [8], -21.7% (inactive).
Take `Cn1c(COc2ccc(Cl)cc2)nnc1SCC(=O)NC1CCCCC1`: the viability in experiment [1] was 77%; in experiment [3], 77% (inactive); in experiment [4], 89.5% (inactive); in experiment [5], 103% (inactive); in experiment [6] (setting [9]), 94%; in experiment [6] (setting [10]) it was 103%. Also, the Her2 level in experiment [2] is 108% (inactive). Also, the differential viability (reversal) in experiment [6] (H69AR cells + 2 uM doxorubicin) was 9.25% (inactive). Moreover, the inhibition was 2.13% (inactive) in experiment [7] and 20.8% (inactive) in experiment [8].
With `CCOC(=O)/C(C#N)=C1\Nc2ccccc2N=C1N(CC(C)C)CC(C)C`, the viability in experiment [1] was 80%; in experiment [3], 80% (inactive); in experiment [4], 86.2% (inactive); in experiment [5], 84.2% (inactive); in experiment [6] (setting [9]), 89.6%; in experiment [6] (setting [10]), 84.2%. Besides, in experiment [2], the Her2 level is 104% (inactive). Besides, the differential viability (reversal) in experiment [6] (H69AR cells + 2 uM doxorubicin) was -5.4% (inactive). Besides, the inhibition in experiment [7] is -4.13% (inactive); in experiment [8] it was -2.79% (inactive).
Take `CCC(C)NC(=O)C1(C)CCC(=O)N1Cc1ccccc1OC` (stereo not given): the viability in experiment [1] was 100%; in experiment [3], 100% (inactive); in experiment [4], 99.8% (inactive); in experiment [5], 95.3% (inactive); in experiment [6] (setting [9]), 95%; in experiment [6] (setting [10]) it was 95.3%. Besides, in experiment [2], the Her2 level is 95% (inactive). Also, the differential viability (reversal) in experiment [6] (H69AR cells + 2 uM doxorubicin) is 0.27% (inactive). The results for the inhibition in experiment [7] and in experiment [8] were -5.07% (inactive) and 1.31% (inactive), respectively.
`COc1ccc(C(c2nnnn2C2CCCC2)N2CCN(C3CCCC3)CC2)cc1OC` (stereo not given): the viability was 89.5% in experiment [1]; 89.5% (inactive) in experiment [3]; 84.7% (inactive) in experiment [4]; 106% (inactive) in experiment [5]; 77.7% in experiment [6] (setting [9]); 106% in experiment [6] (setting [10]). Further, the Her2 level in experiment [2] is 84% (inactive). The differential viability (reversal) in experiment [6] (H69AR cells + 2 uM doxorubicin) is 28.3% (inactive). The inhibition in experiment [7] is -7.26% (inactive); in experiment [8] it was -2.22% (inactive).
